The record followed here is ChEMBL document CHEMBL4371075, “α-Amino Diphenyl Phosphonates as Novel Inhibitors of Escherichia coli ClpP Protease” (J Med Chem, 2019).

The target in this assay is ATP-dependent Clp protease proteolytic subunit (Escherichia coli (strain K12)) (UniProt P0A6G7). Kind of assay: Inhibition of Escherichia coli C-terminal His6-tagged ClpP expressed Escherichia coli SG1146a at 200 uM using Suc-LY-AMC as substrate preincubated for 10 mins followed by substrate addition and measured over 1 hr by fluorescence assay relative to control. An outline of the steps: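 E. coli ClpP (625 nM) in 100 mM NaCl, 100 mM Hepes pH 7.5, 0.05% Brij 35, preincubated with compound (200 µM final, triplicates) 10 min at 30 °C. Suc-LY-AMC added (75 µM), fluorescence (ex 350/em 435 nm) followed over 1 h at 30 °C. Inhibition relative to 2% DMSO vehicle; Z-LY-CMK (200 µM) positive control; plates valid at Z' > 0.6.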
ATP-dependent Clp protease proteolytic subunit (Escherichia coli (strain K12)), sequence (P0A6G7 whole entry): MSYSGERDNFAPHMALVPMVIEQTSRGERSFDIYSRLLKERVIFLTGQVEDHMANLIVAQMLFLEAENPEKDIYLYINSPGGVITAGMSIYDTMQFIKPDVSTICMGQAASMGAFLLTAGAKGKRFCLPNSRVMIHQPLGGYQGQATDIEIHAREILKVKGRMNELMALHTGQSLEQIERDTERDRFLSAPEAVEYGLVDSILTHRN
Regarding `CN(C)C(=O)Nc1ccc(CC(NC(=O)OCc2ccccc2)P(=O)(Oc2ccccc2)Oc2ccccc2)cc1` (centres undefined), the inhibition was 9%. `COC(=O)NC(c1cccc(C(=N)N)c1)P(=O)(Oc1ccccc1)Oc1ccccc1` (centres undefined) came in with an inhibition of 30%. `CN(C)c1ccc(C(NC(=O)OCc2ccccc2)P(=O)(Oc2ccccc2)Oc2ccccc2)cc1NS(C)(=O)=O` (centres undefined): the inhibition was 46%. The result for `CC(=O)Nc1ccc(OP(=O)(Oc2ccc(NC(C)=O)cc2)C(Cc2ccc(C(F)(F)F)cc2)NC(=O)OCc2ccccc2)cc1` (centres undefined) reads 1%; that for `COC(=O)NC(c1ccc(NC(=O)C(F)(F)F)cc1)P(=O)(Oc1ccccc1)Oc1ccccc1` (centres undefined), 64%; that for `O=C(NC(c1ccc2cc(O)ccc2c1)P(=O)(Oc1ccccc1)Oc1ccccc1)OCc1ccccc1` (centres undefined), less than 1%.

`Nc1ccc(C(NC(=O)OCc2c(F)c(F)c(F)c(F)c2F)P(=O)(Oc2ccccc2)Oc2ccccc2)cc1` (centres undefined) displayed an inhibition of 28%. Under `COc1ccc(CC(=O)NC(C2CCN(C(=N)N)CC2)P(=O)(Oc2ccccc2)Oc2ccccc2)cc1` (centres undefined) stands 13%. Under `N=C(N)N1CCC(C(NC(=O)C#Cc2ccc3c(c2)OCO3)P(=O)(Oc2ccccc2)Oc2ccccc2)CC1` (centres undefined) stands 24%. The result for `O=C(NC(c1ccc(NC(=O)C(F)(F)F)cc1)P(=O)(Oc1ccccc1)Oc1ccccc1)OCc1ccccc1` (centres undefined) reads 15%; that for `CN(C)c1ccc(C(NC(=O)OCc2ccccc2)P(=O)(Oc2ccccc2)Oc2ccccc2)c2ccccc12` (centres undefined), less than 1%. `NCCOc1ccc(C(NC(=O)OCc2ccccc2)P(=O)(Oc2ccccc2)Oc2ccccc2)cc1` (centres undefined) yielded an inhibition of 15%.

In turn, `N=C(N)N1CC(C(Nc2ncccn2)P(=O)(Oc2ccccc2)Oc2ccccc2)C1` (centres undefined) came in with an inhibition of 12%. The result for `CC(=O)Nc1ccc(OP(=O)(Oc2ccc(NC(C)=O)cc2)C(Cc2ccccc2)NC(=O)OCc2ccccc2)cc1` (centres undefined) reads 9%.

Consider `N=C(N)Nc1ccc(CC(NC(=O)OCc2c(F)c(F)c(F)c(F)c2F)P(=O)(Oc2ccccc2)Oc2ccccc2)cc1` (centres undefined), for which the inhibition was 25%.

In turn, `COC(=O)NC(c1cccc2c([N+](=O)[O-])cccc12)P(=O)(Oc1ccccc1)Oc1ccccc1` (centres undefined) returned an inhibition of 17%. Under `N=C(N)N1CCC(C(Nc2ncc(-c3ccccc3)cn2)P(=O)(Oc2ccccc2)Oc2ccccc2)CC1` (centres undefined) stands 12%; under `O=C(NC(Cc1ccc2ccccc2c1)P(=O)(Oc1ccccc1)Oc1ccccc1)OCc1ccccc1` (centres undefined), less than 1%; under `CSCCC(NC(=O)[C@H](CCCCN)NC(=O)OCc1ccccc1)P(=O)(Oc1ccccc1)Oc1ccccc1` (some centres undefined), 4%. Under `CC(C)C[C@H](NC(=O)OCc1ccccc1)C(=O)N[C@H](C#N)Cc1ccc(O)cc1` stands 13%; under `N=C(N)Nc1cccc2c(C(NC(=O)OCc3ccccc3)P(=O)(Oc3ccccc3)Oc3ccccc3)cccc12` (centres undefined), 38%.

Regarding `O=C(NC(CCc1ccccc1)P(=O)(Oc1ccccc1)Oc1ccccc1)OCc1ccccc1` (centres undefined), the inhibition was less than 1%.

In the case of `N=C(N)Nc1ccc(C(NS(=O)(=O)c2ccc(C(F)(F)F)cc2)P(=O)(Oc2ccccc2)Oc2ccccc2)cc1` (centres undefined), the inhibition worked out at 27%. The result for `Nc1ccc2cc(C(NC(=O)OCc3ccccc3)P(=O)(Oc3ccccc3)Oc3ccccc3)ccc2c1` (centres undefined) reads less than 1%. As to `N=C(N)Nc1ccc(CC(NC(=O)OCCC(F)(F)C(F)(F)C(F)(F)C(F)(F)C(F)(C(F)(F)F)C(F)(F)F)P(=O)(Oc2ccccc2)Oc2ccccc2)cc1` (centres undefined), the inhibition was determined as 55%. For `N=C(NO)c1cccc(C(Nc2ncccn2)P(=O)(Oc2ccccc2)Oc2ccccc2)c1` (centres undefined), the inhibition was found to be 23%. As for `[N-]=[N+]=NCCOCCOC(=O)NC(Cc1ccc(NC(=N)N)cc1)P(=O)(Oc1ccccc1)Oc1ccccc1` (centres undefined), the inhibition came to 68%. The result for `O=C(NC(c1ccc2c(c1)OCO2)P(=O)(Oc1ccccc1)Oc1ccccc1)OCc1ccccc1` (centres undefined) reads 6%; that for `O=C(NC(Cc1cccc(O)c1)P(=O)(Oc1ccccc1)Oc1ccccc1)OCc1ccccc1` (centres undefined), 3%.

The compound `COC(=O)NC(Cc1ccc(C(F)(F)F)cc1)P(=O)(Oc1ccc(NC(C)=O)cc1)Oc1ccc(NC(C)=O)cc1` (centres undefined) gave an inhibition of 20%. In turn, `N=C(N)Nc1ccc(C(NC(=O)OCc2c(F)c(F)c(F)c(F)c2F)P(=O)(Oc2ccccc2)Oc2ccccc2)cc1` (centres undefined) had an inhibition of 48%. The result for `O=C(NC(Cc1ccc(O)cc1)P(=O)(Oc1ccccc1)Oc1ccccc1)OCc1ccccc1` (centres undefined) reads less than 1%; that for `C#CCCCOC(=O)NC(Cc1ccc(NC(=N)N)cc1)P(=O)(Oc1ccccc1)Oc1ccccc1` (centres undefined), 23%; that for `O=C(NC(c1cc([N+](=O)[O-])ccc1Cl)P(=O)(Oc1ccccc1)Oc1ccccc1)OCc1ccccc1` (centres undefined), 6%. Under `N=C(N)N1CCC(C(NC(=O)/C=C/c2ccc3c(c2)OCO3)P(=O)(Oc2ccccc2)Oc2ccccc2)CC1` (centres undefined) stands 4%. Under `CC(=O)Nc1ccc(C(NC(=O)OCc2ccccc2)P(=O)(Oc2ccccc2)Oc2ccccc2)cc1` (centres undefined) stands 8%; under `Nc1ccc(C(NC(=O)OCCOc2ccccc2)P(=O)(Oc2ccccc2)Oc2ccccc2)cc1` (centres undefined), 1%; under `CN(C)C(=O)Nc1ccc(C(NC(=O)OCc2ccccc2)P(=O)(Oc2ccccc2)Oc2ccccc2)cc1` (centres undefined), 22%. For the compound `N#Cc1cccc(C(NC(=O)OCc2ccccc2)P(=O)(Oc2ccccc2)Oc2ccccc2)c1` (centres undefined), the inhibition is 15%. Under `N=C(N)N1CCC(C(NC(=O)/C=C/c2ccccc2)P(=O)(Oc2ccccc2)Oc2ccccc2)CC1` (centres undefined) stands 18%.

For the compound `O=C(NC(c1cccc([N+](=O)[O-])c1)P(=O)(Oc1ccccc1)Oc1ccccc1)OCc1ccccc1` (centres undefined), the inhibition came to 6%. The result for `O=C(NC(c1ccc([N+](=O)[O-])cc1)P(=O)(Oc1ccccc1)Oc1ccccc1)OCc1ccccc1` (centres undefined) reads 71%. With `O=C(NC(c1ccc2ccccc2c1)P(=O)(Oc1ccccc1)Oc1ccccc1)OCc1ccccc1` (centres undefined), the inhibition was found to be 51%. With `N#C[C@@H](NC(=O)OCc1ccccc1)c1cccc(N)c1`, the inhibition stood at 8%. Under `O=C(NC(CC1CCNCC1)P(=O)(Oc1ccccc1)Oc1ccccc1)OCc1ccccc1` (centres undefined) stands 16%; under `COP(=O)(Oc1ccccc1)C(Cc1ccc(O)cc1)NC(=O)OCc1ccccc1` (centres undefined), 14%; under `CC(C)C[C@H](NC(=O)OCc1ccccc1)C(=O)NC(Cc1ccc(O)cc1)P(=O)(Oc1ccccc1)Oc1ccccc1` (some centres undefined), less than 1%. Under `COC(=O)NC(c1cccc(N)c1)P(=O)(Oc1ccccc1)Oc1ccccc1` (centres undefined) stands 7%; under `O=C(NC(COCc1ccccc1)P(=O)(Oc1ccccc1)Oc1ccccc1)OCc1ccccc1` (centres undefined), 4%.

For the compound `CC(=O)Nc1ccc(OP(=O)(Oc2ccc(NC(C)=O)cc2)C(NC(=O)OCc2ccccc2)c2cccc(N)c2)cc1` (centres undefined), the inhibition was found to be 21%. Regarding `CS(=O)(=O)Nc1ccc(CCC(NC(=O)OCc2ccccc2)P(=O)(Oc2ccccc2)Oc2ccccc2)cc1` (centres undefined), the inhibition stood at 10%. `N#C[C@H](Cc1ccccc1)NC(=O)OCc1ccccc1` came in with an inhibition of less than 1%. Under `N=C(N)N1CCC(C(NC(=O)/C=C\c2ccccc2)P(=O)(Oc2ccccc2)Oc2ccccc2)CC1` (centres undefined) stands 11%. Under `N=C(N)N1CCC(C(NS(=O)(=O)CCOc2ccccc2)P(=O)(Oc2ccccc2)Oc2ccccc2)CC1` (centres undefined) stands 27%; under `N=C(N)N1CCC(C(NC(=O)c2ccco2)P(=O)(Oc2ccccc2)Oc2ccccc2)CC1` (centres undefined), 24%. Under `NCC1CCC(C(NC(=O)OCc2ccccc2)P(=O)(Oc2ccccc2)Oc2ccccc2)CC1` (centres undefined) stands 15%; under `Nc1ccc(C(NC(=O)OCCCC(F)(F)F)P(=O)(Oc2ccccc2)Oc2ccccc2)cc1` (centres undefined), less than 1%. `O=C(NC(C1CCNCC1)P(=O)(Oc1ccccc1)Oc1ccccc1)OCc1ccccc1` (centres undefined) yielded an inhibition of 30%. Under `N#C[C@H](Cc1ccc(O)cc1)NC(=O)OCc1ccccc1` stands less than 1%; under `N=C(N)Nc1ccc(C(NS(=O)(=O)c2ccccc2)P(=O)(Oc2ccccc2)Oc2ccccc2)cc1` (centres undefined), 29%; under `COc1ccc(CC(NC(=O)OCc2ccccc2)P(=O)(Oc2ccccc2)Oc2ccccc2)cc1` (centres undefined), 6%. Under `O=C(NC(Cc1ccc(O)cc1)P(=O)(O)Oc1ccccc1)OCc1ccccc1` (centres undefined) stands 11%. As to `N=C(N)c1ccc(C(NC(=O)OCc2ccccc2)P(=O)(Oc2ccccc2)Oc2ccccc2)cc1` (centres undefined), the inhibition came to 30%. The result for `COC(=O)NC(Cc1ccc(NC(=N)N)cc1)P(=O)(Oc1ccccc1)Oc1ccccc1` (centres undefined) reads 27%; that for `Cc1ccc(CC(NC(=O)OCc2ccccc2)P(=O)(Oc2ccccc2)Oc2ccccc2)cc1` (centres undefined), 7%.

The compound `N=C(N)Nc1ccc(C(NC(=O)OCc2ccccc2)P(=O)(Oc2ccccc2)Oc2ccccc2)cc1` (centres undefined) gave an inhibition of 29%. Under `C#CCOCCOCCOC(=O)NC(c1ccc(N2CCNCC2)cc1)P(=O)(Oc1ccccc1)Oc1ccccc1` (centres undefined) stands 25%. `COC(=O)NC(Cc1cccc(C(F)(F)F)c1)P(=O)(Oc1ccccc1)Oc1ccccc1` (centres undefined) came in with an inhibition of 4%.

On to `O=C(NC(c1cccc2ccccc12)P(=O)(Oc1ccccc1)Oc1ccccc1)OCc1ccccc1` (centres undefined), for which the inhibition worked out at 6%.

In turn, `CC(NC(=O)OCc1ccccc1)P(=O)(Oc1ccccc1)Oc1ccccc1` (centres undefined) returned an inhibition of 3%. `N#Cc1cc(C(NC(=O)OCc2ccccc2)P(=O)(Oc2ccccc2)Oc2ccccc2)ccc1N1CCNCC1` (centres undefined) showed an inhibition of 10%. `N=C(N)N1CCC(C(NC(=O)c2cccnc2)P(=O)(Oc2ccccc2)Oc2ccccc2)CC1` (centres undefined) displayed an inhibition of 13%. The result for `COC(=O)NC(c1cccc(N)c1)P(=O)(Oc1ccc(NC(C)=O)cc1)Oc1ccc(NC(C)=O)cc1` (centres undefined) reads 12%; that for `CC(C)CC(NC(=O)OCc1ccccc1)P(=O)(Oc1ccccc1)Oc1ccccc1` (centres undefined), 4%.
